Measurements published in ChEMBL document CHEMBL1125464, “1,3,6-trisubstituted indoles as peptidoleukotriene antagonists: benefits of a second, polar, pyrrole substituent” (J Med Chem, 1992).
Each block holds one compound with its values, some of them ahead of it.

Assays:
[1] = organism: Cavia porcellus; assay: Inhibition of LTE4 (8 nM) induced contraction of guinea pig tracheal spirals at a concentration of 3.3 uM; format: functional, Trachea
Procedure, shortened: (§1)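 Paired tracheal spirals at 37 °C in Krebs gassed with 95% O2/5% CO2 under 2 g tension, given repeated LTE4 challenges of 10 min. Compound or vehicle added 10 min before a third challenge. % inhibition = (2nd − 3rd response)/2nd × 100, corrected by subtracting the vehicle value. Paired t test, n ≥ 4.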

[2] = organism: Cavia porcellus; assay: Inhibition of LTE4 (8 nM) induced contraction of guinea pig tracheal spirals at a concentration of 1 uM; format: functional, Trachea; procedure, shortened: as §1
[3] = organism: Cavia porcellus; assay: Inhibition constant for the displacement of [3H]LTD4 on guinea pig lung parenchymal membranes; parameters: species or system Lung parenchyma
Procedure, shortened: (§2)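 Membranes from perfused lungs of male Hartley guinea pigs (300-400 g) in PIPES pH 7.5 with 10 mM CaCl2, 10 mM MgCl2, 2 mM cysteine and 2 mM glycine. 1 nM 3H-LTD4 at 22 °C for 30 min; nonspecific binding with 2 uM LTD4. Filtration, then scintillation counting. IC50 by nonlinear least squares, Ki by Cheng-Prusoff; mean of two experiments in duplicate.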

[4] = organism: Cavia porcellus; assay: Inhibition of LTE4 (8 nM) induced contraction of guinea pig tracheal spirals at a concentration of 10 uM; format: functional, Trachea; procedure, shortened: as §1
[5] = system: Cavia porcellus; assay: Protection of conscious guinea pig lung function was determined by comparison of time required for the challenged animals to exhibit labored abdominal breathing after oral dose of 10 uM/kg; format: functional
Procedure, shortened: (§3)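 Conscious guinea pigs pretreated with indomethacin (10 mg/kg ip) and propranolol (5 mg/kg ip). Compound in PEG400 (<10% v/v)/PBS given orally 180 min before a challenge of up to 5 min with aerosolized 60 uM LTD4. Time to abdominal dyspnea scored blind. % protection is taken against vehicle controls; no end point by 300 s counts as 100%. Unpaired t test.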

[6] = organism: Cavia porcellus; assay: Dissociation constant on guinea pig tracheal spirals utilizing LTE4 as agonist; settings: Trachea
[7] = organism: Cavia porcellus; assay: Inhibition of LTE4 (8 nM) induced contraction of guinea pig tracheal spirals at a concentration of 3.3 uM; NS=not statistically significant; format: functional; settings: Trachea; procedure, shortened: as §1
[8] = organism: Cavia porcellus; assay: Compound was evaluated for the displacement of [3H]LTD4 on guinea pig lung parenchymal membranes; parameters: species or system Lung parenchyma; procedure, shortened: as §2
[9] = organism: Cavia porcellus; assay: Inhibition of LTE4 (8 nM) induced contraction of guinea pig tracheal spirals at a concentration of 0.1 uM; format: functional, Trachea; procedure, shortened: as §1
[10] = organism: Cavia porcellus; assay: Inhibition of LTE4 (8 nM) induced contraction of guinea pig tracheal spirals at a concentration of 100 nM; format: functional, Trachea; procedure, shortened: as §1
[11] = organism: Cavia porcellus; assay: Inhibition of LTE4 (8 nM) induced contraction of guinea pig tracheal spirals at a concentration of 10 nM; format: functional, Trachea; procedure, shortened: as §1
[12] = Negative logarithm of the molar dissociation constant; format: ADME
Procedure, shortened: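 Paired guinea pig tracheal spirals at 37 °C in Krebs gassed with 95% O2/5% CO2, 2 g resting tension. Responses expressed relative to 30 uM carbachol. Antagonist or vehicle preincubated 30 min, then cumulative LTE4 concentration-response curves, one per tissue. EC50 by linear regression; KB = [antagonist]/(dose ratio − 1), per Furchgott.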

[13] = system: Cavia porcellus; assay: Protection of conscious guinea pig lung function was determined by comparison of time required for the challenged animals to exhibit labored abdominal breathing after oral dose of 30 uM/kg; format: functional; procedure, shortened: as §3
[14] = organism: Cavia porcellus; assay: Inhibition of LTE4 (8 nM) induced contraction of guinea pig tracheal spirals at a concentration of 0.33 uM; format: functional, Trachea; procedure, shortened: as §1
[15] = organism: Cavia porcellus; assay: Inhibition of LTE4 (8 nM) induced contraction of guinea pig tracheal spirals at a concentration of 0.50 uM; format: functional, Trachea; procedure, shortened: as §1
[16] = system: Cavia porcellus; assay: Protection of conscious guinea pig lung function was determined by comparison of time required for the challenged animals to exhibit labored abdominal breathing after oral dose of 3 uM/kg; format: functional; procedure, shortened: as §3
[17] = system: Cavia porcellus; assay: Protection of conscious guinea pig lung function was determined by comparison of time required for the challenged animals to exhibit labored abdominal breathing after oral dose of 1 uM/kg; format: functional; procedure, shortened: as §3

SMILES: COc1cc(C(=O)O)ccc1Cc1nn(C)c2ccc(C(=O)NCC3CCCC3)cc12
Inhibition [1]: 37%

SMILES: COc1cc(C(=O)O)ccc1Cc1cn(C)c2ccc(C(=O)NCC3CCCC3)cc12
Inhibition [2]: 33% | Ki [3]: 422 nM

SMILES: COc1cc(C(=O)O)ccc1Cn1ccc2ccc(C(=O)OCC3CCCC3)cc21
Inhibition [4]: 74% | Inhibition [1]: 10%

SMILES: CCCCOC(=O)Nc1ccc2c(Br)c(Br)n(Cc3ccc(C(=O)O)cc3OC)c2c1
NS [7]: not statistically significant

SMILES: COc1cc(C(=O)O)ccc1Cn1cc(C)c2ccc(NC(=O)CC3CCCC3)cc21
Inhibition [9]: 59%

SMILES: COc1cc(C(=O)NS(=O)(=O)c2ccccc2C)ccc1Cn1ccc2ccc(OCCC3CCCC3)cc21
Inhibition [10]: 21%

SMILES: COc1cc(C(=O)O)ccc1Cc1cn(C2CCCC2)c2ccc(NC(=O)OC3CCCC3)cc12
pKB [12]: 7.67

SMILES: COc1cc(C(=O)O)ccc1Cn1ccc2ccc(OCCC3CCCC3)cc21
Inhibition [4]: 75%

SMILES: CCCCOC(=O)Nc1ccc2ccn(Cc3ccc(C(=O)O)cc3OC)c2c1
Inhibition [14]: 25% | Inhibition [15]: 54% | Kb [6]: 155 nM

SMILES: CCCC(=O)c1cn(Cc2ccc(C(=O)O)cc2OC)c2cc(NC(=O)CC3CCCC3)ccc12
Inhibition [9]: 96%

SMILES: COc1cc(C(=O)O)ccc1Cc1cn(C)c2ccc(NC(=O)OC3CCCC3)cc12
pKB [12]: 7.84

SMILES: CCCC(=O)c1cn(Cc2ccc(C(=O)NS(=O)(=O)c3ccccc3)cc2OC)c2cc(NC(=O)CC3CCCC3)ccc12
Kb [6]: 0.496 nM

Now from value to compound, other results behind:

Kb [6]: 0.289 nM
SMILES: COc1cc(C(=O)NS(=O)(=O)c2ccccc2C)ccc1Cn1cc(CCC(=O)N2CCOCC2)c2ccc(C(=O)NCC3CCCC3)cc21
Protection [5]: 53%

Ki [8]: 0.3 nM | Kb [6]: 0.245 nM
SMILES: COc1cc(C(=O)NS(=O)(=O)c2ccccc2C)ccc1Cc1cn(C)c2ccc(NC(=O)CC3CCCC3)cc12

Kb [6]: 0.273 nM
SMILES: COC(=O)CCc1cn(Cc2ccc(C(=O)NS(=O)(=O)c3ccccc3)cc2OC)c2cc(NC(=O)CC3CCCC3)ccc12
Protection [5]: 63%

Kb [6]: 10.3 nM
SMILES: COc1cc(C(=O)NS(=O)(=O)c2ccccc2)ccc1Cn1cc(CCC(N)=O)c2ccc(OCCC3CCCC3)cc21
Inhibition [11]: 29%

Kb [6]: 7.73 nM
SMILES: COc1cc(C(=O)NS(=O)(=O)c2ccccc2)ccc1Cn1c2c(c3ccc(NC(=O)CC4CCCC4)cc31)CCCC2

pKB [12]: 9.84
SMILES: COc1cc(C(=O)NS(=O)(=O)c2ccccc2)ccc1Cc1c[nH]c2ccc(NC(=O)OC3CCCC3)cc12

Kb [6]: 0.243 nM
SMILES: COc1cc(C(=O)NS(=O)(=O)c2ccccc2)ccc1Cn1ccc2ccc(NC(=O)CC3CCCC3)cc21
Protection [13]: 43%

pKB [12]: 9.69
SMILES: COc1cc(C(=O)NS(=O)(=O)c2ccccc2)ccc1Cc1cn(C)c2ccc(NC(=O)OC3CCCC3)cc12

Kb [6]: 0.095 nM
SMILES: COc1cc(C(=O)NS(=O)(=O)c2ccccc2C)ccc1Cn1cc(CCC(N)=O)c2ccc(NC(=O)CC3CCCC3)cc21
Protection [16]: 63%

Kb [6]: 0.718 nM
SMILES: COc1cc(C(=O)NS(=O)(=O)c2ccccc2)ccc1Cn1cc(Cl)c2ccc(NC(=O)OC3CCCC3)cc21

Kb [6]: 12.1 nM
SMILES: COc1cc(C(=O)NS(=O)(=O)c2ccccc2C)ccc1Cc1cn(C(C)C(=O)N(C)C)c2ccc(C(=O)NCC3CCCC3)cc12 (configuration not stated)

Kb [6]: 0.106 nM
SMILES: COc1cc(C(=O)NS(=O)(=O)c2ccccc2C)ccc1Cn1ccc2ccc(NC(=O)CC3CCCC3)cc21
Protection [17]: 40%

Ki [8]: 3.21 nM | Kb [6]: 4.28 nM
SMILES: COc1cc(C(=O)NS(=O)(=O)c2ccccc2C)ccc1Cc1cn(C)c2ccc(C(=O)NCC3CCCC3)cc12
Inhibition [11]: 36%

Kb [6]: 0.0731 nM
SMILES: COc1cc(C(=O)NS(=O)(=O)c2ccccc2)ccc1Cn1cc(CCC(=O)O)c2ccc(NC(=O)CC3CCCC3)cc21
Protection [5]: 35%

Kb [6]: 0.0197 nM
SMILES: CNC(=O)CCc1cn(Cc2ccc(C(=O)NS(=O)(=O)c3ccccc3)cc2OC)c2cc(NC(=O)CC3CCCC3)ccc12
Protection [5]: 74%
